In the library only some 3.5% were active in any assay of this set; here they are far more common.
APP 5'UTR act: activates APP 5'UTR luciferase reporter; SH-SY5Y APP 5'UTR luciferase reporter, luminescence; zero percent = DMSO vehicle wells; activation, % at 2 µM; 190,000 compounds, 1% hits;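 active means activation above a set limit, based on mean plus 3 SD of controls, cut at about 140% in these data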
NF-kB neuron act: compounds increasing NF-kB expression in human neuronal cells; NF-kB reporter expression; hits give high values; fold change at 12.5 µM; 190,000 compounds, 1.6% hits; AID 1239; in the data active means fold change above about 3.3
Pf gametocyte: P. falciparum stage V gametocyte viability inhibition | P. falciparum stage V gametocytes, ATP luminescence, 24 h | AID 743093 | 150,000 compounds, 0.065% hits | inhibition, % at 10.9 µM;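 active means inhibition above the mean plus 3 SD of compounds within the control limits, set per campaign, cut at about 38% in these data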
FLuc inh counter: counter-screen for luciferase assay inhibitors: firefly luciferase inhibition; inhibition, % at 10 µM; P08659; 200,000 compounds, 1.5% hits; ATPLite firefly luciferase biochemical luminescence, 10 min; AID 1006;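 active means inhibition above about 50% when tested at 10 µM, limit read from the data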
Target sequence (P08659 whole entry, looked up): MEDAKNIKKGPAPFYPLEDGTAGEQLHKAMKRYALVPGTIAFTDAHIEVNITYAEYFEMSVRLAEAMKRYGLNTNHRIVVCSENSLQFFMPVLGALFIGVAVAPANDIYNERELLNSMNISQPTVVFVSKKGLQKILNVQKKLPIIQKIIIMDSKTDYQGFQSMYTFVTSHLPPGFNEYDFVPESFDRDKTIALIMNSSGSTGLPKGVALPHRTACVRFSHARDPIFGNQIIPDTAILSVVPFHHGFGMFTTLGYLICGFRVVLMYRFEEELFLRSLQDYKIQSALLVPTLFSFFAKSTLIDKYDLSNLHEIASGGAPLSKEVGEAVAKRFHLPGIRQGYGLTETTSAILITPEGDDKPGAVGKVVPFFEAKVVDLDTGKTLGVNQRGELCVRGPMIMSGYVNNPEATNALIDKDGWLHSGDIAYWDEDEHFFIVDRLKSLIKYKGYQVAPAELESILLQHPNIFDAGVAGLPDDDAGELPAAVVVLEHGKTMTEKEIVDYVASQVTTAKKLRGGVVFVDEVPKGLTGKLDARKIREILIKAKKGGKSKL
FLuc act counter: affects firefly luciferase, flagging false hits in luciferase stimulation screens. P08659. ATPlite luciferase biochemical, luminescence, 10 min; 0 = ATP-free wells, 1 = DMSO control. activation factor at 10 µM. 200,000 tested, under 10 active;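 active means luciferase activation factor, scaled between plate controls, of at least 2 with compound at 10 µM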
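Assay system – cell-free luciferase reagent · Medium – PBS-based ATP solution · Dosing – test compounds dosed from 2 mM stocks in 100% DMSO · Timing – 10 min, room temperature · Technique – light output (luminescence) · Measure – luminescence gain marking luciferase activators · Controls – No-ATP low control, compound-free enzyme-plus-ATP high control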
STAT1 act: increases IFN-gamma driven STAT1 reporter signal; 200,000 compounds, 2.6% hits; NIH 3T3 STAT1-luciferase reporter, luminescence; 100% = IFN-gamma alone, no compound; activation (% of control), % at 5.5 µM; AID 932;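 active means activation above the screen-wide mean activation plus 3 SD, cut at about 130% in these data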
Of the large screens only hits and unclear results are named; the others gave an inactive call.

O=C(O)/C=C/C(=O)Nc1ccccc1C(=O)OCC(=O)c1ccc2c(c1)OCCO2	FLuc inh counter 96
Cc1ccc(OCC(=O)N2N=C(c3ccncc3)CC2(O)C(F)(F)F)cc1C (centres undefined)	none (no result: APP 5'UTR act, NF-kB neuron act, FLuc inh counter, FLuc act counter, STAT1 act)
Cc1cccc(-c2nsc(SCC(=O)N3CCCC3)n2)c1	NF-kB neuron act 3.9, STAT1 act 134 (no result: Pf gametocyte)
CCS(=O)(=O)Nc1ccc(-c2nc3cccnc3s2)cc1	APP 5'UTR act 197.3, FLuc inh counter 67.2 (no result: Pf gametocyte)
O=C(CCn1nnc(-c2cccs2)n1)NCc1ccccc1Cl	none (no result: APP 5'UTR act)
CCCCOC(=O)Nc1ccc(C(C)C)cc1	STAT1 act 130
C(=N\Nc1nc(-c2ccccc2)cs1)/c1ccco1	APP 5'UTR act 156.2, NF-kB neuron act 5.24, STAT1 act 146.9
Cc1ccc(-c2cc(-c3ccccc3)no2)c(O)c1	APP 5'UTR act 276, NF-kB neuron act 3.7, FLuc inh counter 87
Cc1ccc(Cn2ccc(-c3cnc(-c4ccccc4)s3)n2)cc1	none
CCCOc1ccc(CN(CCC#N)C(=S)NC(=O)c2ccccc2)cc1	none
Cc1ccccc1NC(=O)Cn1nnc(C(=O)NCc2ccco2)c1N	none (no result: Pf gametocyte)
Cc1ccc(-c2cc(C(=O)n3cnc4ccccc43)c3ccccc3n2)cc1C	FLuc inh counter 68.8
COc1ccc(N2C(=O)CCC(C(=O)NCc3ccccn3)C2c2ccc(F)cc2)cc1 (centres undefined)	none (no result: Pf gametocyte)
CCc1ccc(NC(=O)CC2C(=O)N(c3ccc(C)cc3)C(=O)N2CCc2ccncc2)cc1 (centres undefined)	none (no result: Pf gametocyte)
COc1ccc(NC(=S)c2ccccc2)cc1	none (no result: Pf gametocyte)
CN(C)/C=C/C(=O)c1cnc(-c2ccccc2)s1	NF-kB neuron act 3.76, STAT1 act 131.4
CC(C)c1cccc(C(C)C)c1OCCCCCN1CCOCC1	none (no result: APP 5'UTR act, NF-kB neuron act, FLuc inh counter, FLuc act counter, STAT1 act)
CCCn1c(C)cc(C(=O)Cn2nnc3ccccc3c2=O)c1C	APP 5'UTR act 159, NF-kB neuron act 4.7, FLuc inh counter 57 (no result: Pf gametocyte)
O=C1NC(Cc2ccccc2)c2nc3ccc(Br)cc3c(=O)n2-c2cc(Cl)ccc21 (centres undefined)	none (no result: APP 5'UTR act, NF-kB neuron act, FLuc inh counter, FLuc act counter, STAT1 act)
Cc1cc(C)nc(Nc2n[nH]c(-c3ccc(N)cc3)n2)n1	STAT1 act 156 (no result: APP 5'UTR act)
O=C(CSc1nc(-c2ccc(F)cc2)cs1)N1CCOCC1	STAT1 act 129 (no result: Pf gametocyte)
O=C(COC(=O)c1cccnc1Cl)c1ccccc1	FLuc inh counter 59.4, STAT1 act 130.0 (no result: Pf gametocyte)
Brc1ccccc1-n1nnc(-c2cnc3ccccc3c2)n1	none (no result: APP 5'UTR act, NF-kB neuron act, FLuc inh counter, FLuc act counter, STAT1 act)
C/C(O)=C(/C#N)c1nc2ccccc2[nH]1	none (no result: APP 5'UTR act)
O=C(Nc1nc2cc3c(cc2s1)OCCO3)c1ccncc1	APP 5'UTR act 153.4, FLuc inh counter 75.6, STAT1 act 132.3
CCN(CC)c1ccc2cc(-c3nc4ccccc4n3C)c(=O)oc2c1	NF-kB neuron act 4.1, STAT1 act 136 (no result: Pf gametocyte)
Nc1nc(CSc2ncn(-c3ccccc3)n2)cs1	STAT1 act 132.1 (no result: Pf gametocyte)
O=c1[nH]c(/C=C/c2cccc3ccccc23)nc2ccccc12	none
C#CCOCCOCCOCCNc1nc(N2CCN(C(=O)[C@H]([C@@H](C)CC)n3cc([C@@H](N)CC(C)C)nn3)CC2)nc(N2CCN(C(=O)[C@H]([C@@H](C)CC)n3cc([C@@H](N)CC(C)C)nn3)CC2)n1	none (no result: Pf gametocyte)
O=C(CSC(=S)N1CCCCC1)c1ccccc1	APP 5'UTR act 242, NF-kB neuron act 3.3, FLuc inh counter 76
O=C1c2ccc([N+](=O)[O-])cc2NC(c2ccco2)N1/N=C/c1ccco1 (centres undefined)	none (no result: APP 5'UTR act, NF-kB neuron act, FLuc inh counter, FLuc act counter, STAT1 act)
COc1ccc(-n2cc(C(=O)c3ccccc3O)cn2)cc1	APP 5'UTR act 236, NF-kB neuron act 3.9, FLuc inh counter 66 (no result: Pf gametocyte)
Cc1[nH]n(-c2ccccc2)c(=O)c1/C=N/Nc1nncc(-c2ccccc2)n1	FLuc inh counter 85.1 (no result: Pf gametocyte)
O=C(NC(=S)Nc1ccc2c(c1)C(=O)c1ccccc1C2=O)c1ccc(F)cc1	NF-kB neuron act 3.3 (no result: Pf gametocyte)
CCC(C)Sc1nc2c(c(=O)[nH]c(=O)n2C)n1CC(O)COc1ccccc1C (centres undefined)	Pf gametocyte 39.1
Cc1cc(/C=N/NC(=O)c2cccc([N+](=O)[O-])c2)c(C)n1-c1ccccc1	FLuc inh counter 65.5
C/C(=N\NC(=O)c1nn(C)cc1Br)c1cccc(NC(=O)c2ccncc2)c1	STAT1 act 141 (no result: Pf gametocyte)
O=C(N/N=C/c1cccnc1)c1ccc(Cl)c(Cl)c1	none (no result: APP 5'UTR act, NF-kB neuron act, FLuc inh counter, FLuc act counter, STAT1 act)
O=C(Nc1cc(S(=O)(=O)Nc2ccc(Cl)cc2)ccc1N1CCCCC1)c1ccc(F)cc1Cl	none
CC1CN(C(=O)CSc2nc(-c3ccc(F)cc3)cs2)CC(C)O1 (centres undefined)	none (no result: Pf gametocyte)
O=C(/C=C/c1ccc(S(=O)(=O)N2CCOCC2)cc1)NCCCn1ccnc1	none
Cc1cc(NCCCN2CCOCC2)n2ncc(-c3ccc(Cl)cc3)c2n1	none
COc1ccc(OCC(=O)N/N=C(\C)c2ccc(-n3ccnc3)cc2)cc1	FLuc inh counter 57 (no result: APP 5'UTR act)
Cc1ccc(OCC(=O)Nc2ccc(N3CCN(C(=O)c4ccco4)CC3)cc2)cc1	none
CCC(=O)Nc1ccc(NC(=O)c2cc3ccccc3o2)c(OC)c1	none (no result: APP 5'UTR act, NF-kB neuron act, FLuc inh counter, FLuc act counter, STAT1 act)

Source: PubChem
